Bioassay records (PubChem BioAssay)
TDP2 absorb – blocks human TDP2 phosphodiesterase activity; AID 720702; recombinant TDP2, T5PNP hydrolysis, p-nitrophenol absorbance 415 nm; O95551; 370,000 tested, 0.34% active; inhibition, % at 12.8 µM;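 active = inhibition above the mean of all tested compounds plus 3 SD, set per campaign, cut at about 25% in these data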
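Assay system: Recombinant human TDP2 | Quantity: 120 nM TDP2 per well | Incubation: 2 h at 37 °C | Signal: Epi absorbance | Evaluation: Percent inhibition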
Rin1 Abl inh – human Rin1-Abl interaction inhibition; TR-FRET Rin1/Abl binding, biochemical; inhibition, % at 7.35 µM; 360,000 tested, 0.4% active; in the data active = inhibition above about 5%, passing the limit was not always enough
MBD2 inh – blocks human MBD2 binding to methylated DNA. AID 686964. inhibition, % at 4.4 µM. Q9UBB5. 370,000 tested, 0.31% active. TR-FRET, MBD2 binding to methylated oligonucleotide; in the data active = inhibition above about 13%
UHRF1 MBD2 ctr – UHRF1 methyl-DNA binding inhibition. UHRF1 binding to methylated oligo, TR-FRET. inhibition, % at 4.4 µM. AID 687016. 370,000 tested, 0.75% active; in the data active = inhibition above about 21%;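 also: UHRF1 SRA domain binding a hemimethylated CpG hairpin DNA probe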
LEDGF integ inh – blocks HIV-1 LEDGF/p75-dependent DNA integration; 370,000 tested, 0.64% active; inhibition, % at 3.7 µM; TR-FRET IN-LEDGF/p75 DNA integration, Eu/Cy5;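 active = inhibition above the screen-wide mean plus 3 SD, cut at about 13% in these data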;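 also: signal is the Cy5 over europium emission ratio at 671 and 618 nm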
IN multimer up – HIV-1 integrase multimerization activation, counter-screen; 2,000 tested, 17% active; shares compounds with LEDGF integ inh; AID 1053131; activation, % at 7.7 µM; TR-FRET HIV-1 integrase multimerization, biochemical; in the data active = activation above about 8.9%
TR-FRET interf – optically interferes with TR-FRET readout in LEDGF counter-screen | inhibition, % at 7.7 µM | 2,000 tested, under 10 active | TR-FRET optical interference counterscreen, HIV-1 IN multimerization | shares compounds with LEDGF integ inh;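 active = inhibition above the mean over all tested compounds plus 3 SD, which no compound reached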
LEDGF integ conf – LEDGF/p75-dependent HIV-1 integration inhibition, confirmation. 2,000 tested, 36% active. inhibition, % at 3.7 µM. TR-FRET LEDGF/p75-dependent HIV-1 integration, biochemical. AID 1053136. shares compounds with LEDGF integ inh; in the data active = inhibition above about 14%
Hits are given with their value; - = inactive; . = not tested or not shown. In the library only some 1.9% were active in any assay of this set; here they are far more common.

SMILES	TDP2 absorb	Rin1 Abl inh	MBD2 inh	UHRF1 MBD2 ctr	LEDGF integ inh	IN multimer up	TR-FRET interf	LEDGF integ conf
O=C(CCc1nc(-c2ccccc2F)no1)NCCc1ccccc1F	-	.	-	-	-	.	.	.
CCOC(=O)[C@]12CCCCC/C=C\1N(Cc1ccc(OC)cc1)C(=O)[C@H]2CC(=O)NCCc1ccccc1OC	-	.	-	-	-	.	.	.
O=C(NCCc1c[nH]c2ccccc12)c1ccc2c(c1)ncn2C1CCCCC1	-	.	-	-	-	.	.	.
C[C@@H]1CN([C@@H](C)CO)C(=O)CCCn2nncc2CO[C@H]1CN(C)C(=O)Nc1ccccc1C(F)(F)F	-	-	-	-	-	.	.	.
Cc1nc2ccc(S(=O)(=O)NCC(=O)NCc3ccccc3C)cc2s1	-	.	-	-	-	.	.	.
Cc1ccc(C(=O)Nc2nc(-c3ccccc3)c(-c3ccccc3)o2)cc1	-	-	-	-	21	-	-	23
CC(C)c1cccc(-c2csc(C(C)(O)c3ccccc3)n2)c1 (configuration not stated)	-	-	-	-	16	-	-	-
O=C1c2cccc3c2N(CCC3)C(=O)C1(F)c1ccccc1 (configuration not stated)	-	-	-	-	14	-	-	-
CCc1nnc(NC(=O)c2oc3cc(C)c(C)cc3c2C)s1	-	-	-	-	16	-	-	-
CCOc1ccc(NC(=S)NC(=O)/C=C/c2ccco2)cc1	-	-	-	-	-	.	.	.
Cc1nc2ccccc2n2c(O)c(CC(=O)O)cc12	-	-	-	-	23	-	-	17
O=C(Nc1cccc(C2=NCCN2)c1)Nc1cccc(C2=NCCN2)c1	-	-	-	-	18	-	-	18
COc1ccc(C(=O)N2CCC(C(=O)c3ccc(F)cc3)CC2)cc1	-	-	-	-	80	-	-	-
CCCCC[C@@H](C)N1C[C@H](COCc2ccccc2)Oc2cc(N3CC[C@H](N(C)C)C3)ccc2S1(=O)=O	-	.	-	-	16	-	-	-
CCOC(=O)N1CCN(C(=O)C[C@H]2C[C@@]3(C(=O)OC)C(=C[C@H](C4CCCC4)O[C@@H]3C)N(Cc3ccc(Cl)cc3Cl)C2=O)CC1	-	.	-	-	-	.	.	.
COc1ccccc1NC(=S)NNC(=O)c1ccccc1	-	-	-	-	-	.	.	.
O=S1(=O)N[C@H](Cc2ccccc2)COc2cccc(N3CCCCC3)c21	-	.	-	22	39	-	-	-
N#CCC[C@@H]1CC[C@]2(CCCN(C(=O)C3CCCC3)C2)O1	-	.	-	-	-	.	.	.
COC(=O)[C@@H]1C[C@@]2(c3ccccc3)c3ccccc3N(S(=O)(=O)c3ccccc3)[C@H]2N1C(=O)CNC/C=C(\C)CCC=C(C)C	-	.	-	-	-	.	.	.
O=C1[C@@H]2Cc3c([nH]c4ccccc34)CN2C(=O)CN1CCCCCO	-	-	-	-	96	-	-	-
CCCCC[C@H](C)N1C[C@H](COCc2ccccc2)Oc2cc(N3CC[C@H](O)C3)ccc2S1(=O)=O	-	.	-	-	-	.	.	.
O=C1CC(NS(=O)(=O)c2ccc3ccccc3c2)CN1c1ccccc1 (configuration not stated)	-	-	-	-	56	-	-	-
O=C1CC(c2ccco2)CC(O)=C1C=Nc1cc(Cl)ccc1O (configuration not stated)	-	-	-	21.1	34.3	-	-	15.6
COc1cccc(NC(=O)C2CCCN2C(=O)NC2CCC(C)CC2)c1 (configuration not stated)	-	.	-	-	-	.	.	.
C/C=C(\C)CN1CCN(c2ccccc2)CC1	-	-	-	-	27.0	-	-	-
c1ccc(CNc2ccc(N3CCOCC3)cc2)cc1	-	-	-	-	15	-	-	-
COc1cc(NC(=O)c2ccco2)c(OC)cc1NC(=O)CCC(=O)Nc1cc(C)ccc1C	-	-	-	-	-	.	.	.
Cc1ccc2c(c1)N(CC(=O)NC1CCCCC1C)C(=O)CO2 (configuration not stated)	-	-	-	-	-	.	.	.
COc1nc(OC)nc(N2CCC(C(=O)N(C)Cc3ccco3)CC2)n1	-	.	-	-	-	.	.	.
